# Results as given in the EternaBench riboswitch data.
# System: MS2 coat protein
# Assay: apparent Kd, MS2 coat protein; higher = weaker binding; RNA-MaP array; FMN 200 µM where present
# Summary of the method: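 Each design was made on Illumina sequencing-chip clusters by stalled E. coli RNA polymerase and titrated with SNAP-549-labelled MS2 coat protein from 0.7 or 1.5 nM, doubling to 3 µM, in the absence and then the presence of constant ligand. The buffer was 100 mM Tris-HCl pH 7.5, 80 mM KCl, 4 mM MgCl2, BSA, DTT, yeast tRNA and Tween-20. The apparent Kd is the median of filtered per-cluster fits of binding curves, with green signal normalised to red-channel RNA signal and control-cluster median Fmax.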
# [1] = designed as: OFF switch for flavin mononucleotide, no ligand
# [2] = ligand present: flavin mononucleotide, designed as: OFF switch for flavin mononucleotide
# [3] = designed as: ON switch for flavin mononucleotide, no ligand
# [4] = ligand present: flavin mononucleotide, designed as: ON switch for flavin mononucleotide
Sequence,apparent Kd [1] [nM],apparent Kd [2] [nM],apparent Kd [3] [nM],apparent Kd [4] [nM]
AAUAAUAAGGAGGAUAUCGUAUCGGAGACGAUACGAGAAGGCUUAACAUGAGGAUCACCCAUGUUCCUCAAUAA,35,76.7,–,–
AAUACGUCAGGAUAUCUGAUGUCUAACUUCGGUUAGACAUCAGAGAAGGGACAUGAGGAUCACCCAUGUAUAAA,51.1,44.9,–,–
AAUACUUAGUAAGGAUAUACUAGCGAUUAGCUUGUAGAAGGUACAGUCUUAUGUAUAACAUGUUAACAUGAGGAUCACCCAUGU,–,–,67.2,35.1
AAUAGGUUUCCCGGUGGUUAAUACAUGAGGAUCACCCAUGUCAAGGAUAUAGCCGUAUAACCAGGUUAGAAGGUGACUAAAUGA,67.5,120,–,–
AAUAUGAGCUGGAAUAAACCUUGAACAUGAGGAUCACCCAUGUAGGAUAUCAGCACGAUAAGUGCUGAGAAGGACAACCAGCUC,13.6,15.3,–,–
AAUAUGAGCUGGAAUAACCUAGAAACAUGAGGAUCACCCAUGUAGGAUAUCAGCACGAUAAGUGCUGAGAAGGACAACCAGCUC,14.3,15.2,–,–
AAUAUGUGAGGAUAUCAGGUGUGCUAGCGUACUGGUACAUCUGAGAAGGCACAUGAGGAUCACCCAUGUAUCUU,24.4,87.4,–,–
AAUAUGUUGCAGAAGGCUAUAUUGUUGUAGUACCUCAUGACAUGAGGAUCACCCAUGUUUUUGUUGGAGGAUAUGCAAUAUAUU,7.32,7.07,–,–
AAUCCACAUGAGGAUCACCCAUGUGAGGAUAUCGUGCAGAAAAAAAAAAAAAACUGCACGAGAAGGCACAUGGA,160,69.1,–,–
AAUCCACAUGAGGAUCACCCAUGUGAGGAUAUGAUACUAUGUACUUCGGUACAUAGUAUCAGAAGGCACAAAGG,54.8,99.6,–,–
AAUCUAAUCCUUAAACAUGAGGAUCACCCAUGUAUUGGCAAGUAGGAUAUCGAUAAAUAUUUCAACGAGAAGGACUAUACAAAA,21.7,31.7,–,–
AAUGAAUUCGAGAAGGGAGAUGUGGCACUUGUUUCGAAGUUGUGAUCACUCAGGAUAUCGAAACAUGAGGAUCACCCAUGUAAA,–,–,273,17.5
AAUGCCAAUGAAGGAUAUACAAACAUGAGGAUCACCCAUGUGUCUUUCGUGUAACUGGAAUUCGGGUAGAAGGUCAUUGACAUA,34.5,26.9,–,–
AAUGGCGUCCAAGGAUAUCCUGACCGUUAACAUGAGGAUCACCCAUGUUGCCUAAAGGCGGCAUAGGAGAAGGUGGUACUCUGU,–,–,73.3,124
AAUGUUGAUGUGAGGAUAUACAUAGUUUGACCGUAGUAGAAGGCACAUGAGGAUCACCCAUGUAGAUGUUUGGU,12,24.2,–,–
AAUGUUUUCAUAGGAUAUUGACUUUUAUUUAUUCAAGAAGGAUGAUAACAUGAGGAUCACCCAUGUUAAAAUGGAUUAACUAGU,16.1,26.6,–,–
AAUUAACAUGAGGAUCACCCAUGUCGUAUUAUGGGAGGAUAUACGUGGACCGUAGUCCGCGUAGAAGGCCUAAUUA,–,–,36.6,18
AAUUAACAUGAGGAUCACCCAUGUGAGGAUAUGGUAUUACUUGGACAGCUAUGAUCUACCAGAAGGCACAUCUA,24.4,44.8,–,–
AAUUAACUCACAGGAUAUAGCAGAGGUCGAGUGUACUUACAGGCGACGAGGCUAGAAGGGUGACCACAUGAGGAUCACCCAUGU,–,–,621,103
AAUUAGGUCACAGGAUAUACAACAACCAAUGCUGUAGAAGGGUGACACAUACUUAGCUGACAUGAGGAUCACCCAUGUAACCAC,–,–,31.4,8.87
AAUUAGGUCACAGGAUAUACAACAACCAAUGCUGUAGAAGGGUGACACAUUCUUUGCUGACAUGAGGAUCACCCAUGUAACCAC,–,–,69.3,11.2
AAUUAGUGAGGAUAUACGGGAGGGAGGGAGGGAGGGAGGGAGUAGAAGGCACAUGAGGAUCACCCAUGUAAUUA,15.1,22.7,–,–
AAUUAUUAUUGAGGAUAUCGUAGUGAAACACUACGAGAAGGCGGUAUAAACAUGAGGAUCACCCAUGUGAGCCUGAUGCUUAUG,28.9,58.9,–,–
AAUUAUUAUUGAGGAUAUCGUAUUGAAAUAAUAUGAGAAGGCGGGAUAAACAUGAGGAUCACCCAUGUGAGCCUGAUGCUUGUG,16.6,16.3,–,–
AAUUCACAUGAGGAUCACCCAUGUCAGGAUAUGGUUUCACGUGUUUCGGUGCUUGAGGCCAGAAGGGACAGCUA,67,98.6,–,–
AAUUCACAUGAGGAUCACCCAUGUGAGGAUAUGGUUUCGCUGGCCGUAGCCAGUGGAACCAGAAGGCGCGUGAU,56.5,65.2,–,–
AAUUGACACGUAGGAUAUCGCUCUUAAUUAACACGAGAAGGACGUACAUGAGGAUCACCCAUGUUAAAUGGUGUAGAUUAGUUG,219,599,–,–
AAUUUAAUACAUGAGGAUCACCCAUGUAAUACUUGUAAGAUCAAGGAUAUCAGCUCGAUUAGAGCUGAGAAGGUGAUCACAUGU,–,–,73.1,204

Sequence,apparent Kd [1] [nM],apparent Kd [2] [nM],apparent Kd [3] [nM],apparent Kd [4] [nM]
AAUUUACAGCUAGGAUAUACAUGAGGAUCACCCAUGUAAUGAUCGGAUCUUAUGAUCGUAUCAGUGUAGAAGGAGCAAAUAAGA,12.3,21.3,–,–
AAUUUACAUGAGGAUCACCCAUGUGAGGAUAUAUAUAUAUGUUUGUUAUUGCGUGUGUGUAGAAGGCGCGUGAU,17.6,16.3,–,–
AAUUUGGAGGGAGGAUAUACAUGAGGAUCACCCAUGUAGCCUAACACGGCUCUCAAUUUCCAAGUGUAGAAGGCCCAACGUGUU,13.6,48.8,–,–
ACAAAUCAUGUAGGAUAUCGAUUGCGUCGCGAUCGAGAAGGACAAGAGGGUCACCCUUGUACAUGAGGAUCACCCAUGUCAUGA,193,120,–,–
ACAAAUGGAGGAUAUACAUGAGGAUCACCCAUGUAUAUCCUACAUAUGUGAUAAAAAUGUAGAAGGCCAUUUGA,11.6,10.8,–,–
ACAAAUUACUACCAGACAUGAGGAUCACCCAUGUCUCCACCCAGAAGGGCGACUCUGAGCACAGCGCAGGAUAUGGGUGUUCCA,–,–,59.8,13.5
ACAAGAUCAGGAUAUACAUGAGGAUCACCCAUGUAUAUCCAAAAAGGGCCUUCUACAUGUAGAAGGGAUCUUGU,13.1,12.6,–,–
ACAAGAUCAGGAUAUACAUGAGGAUCACCCAUGUAUUUCAAAAAAAAACUUUCUUUAUGUAGAAGGGAUCUUGU,14.7,13.5,–,–
ACACAACAUGAGGAUCACCCAUGUCAGGAUAUGCAGAACAAGAACAAGACAAGACAGAGCAGAAGGGACAACAC,39.4,35.6,–,–
ACACAUGAGGAUCACCCAUGUAGCUGACGUCUGCGCCAGCCACAGGAUAUACGGCAACACAAACCGUAGAAGGGUGAUAAACAC,–,–,114,23
ACAGCAGUAGGAUAUACAUCACCAUCCGACCGUUGAUUUCAACAUGAGGAUCACCCAUGUAGAAGGGCUAGUUG,93.2,65.7,–,–
ACAGUUGAAGCAGGAUAUGUACAUGAGGAUCACCCAUGUUGUCUGAGCGACUGGGAGUGCUAGCUACAGAAGGGCUUUACGACC,12.9,77,–,–
ACAUAAAUUCGAGGAUAUCGGUGAAAUAAUUUACGAGAAGGCGAUAAUAGUUAUAAACUUAUAGACAUGAGGAUCACCCAUGUA,–,–,31.6,32.4
ACAUAGCGAGGAUAUACAUGAGGAUCACCCAUGUGGUGGCGGUUACGGUAGGACUAGUGUAGAAGGUGCCAUGG,418,424,–,–
ACAUAUAUUCGAGGAUAUCGGUGAUAAAUUUUACGAGAAGGCGAUAAAAGAUAUAAUCUUAUAGACAUGAGGAUCACCCAUGUA,–,–,27.3,27.1
ACAUGAGGAUCACCCAUGUAAUGAUGGGUACUAUAUUAUUCGUAGGAUAUCGUUGUUAGUUUGUGCGAGAAGGACGAUUGCUUU,871,1060,–,–
ACAUGAGGAUCACCCAUGUAGAAUGAAGAAGGUAGAUACUUGAGGAUCACCCAUGUACAUGGGACUAAGGAUAUUCUAAUAAUU,–,–,144,105
ACAUGAGGAUCACCCAUGUAGAAUGAAGAAGGUAGAUACUUGAGGCUCACCCAUGUACAUGGGACUAAGGAUAUUCUAAUAAUU,–,–,42.7,27.7
ACAUGAGGAUCACCCAUGUAUACAUAGGAUAUUGGUGAUCAGGGAUGUUUUACAGGAUAUGUCUGCGAGAAGGAUGCAAGUAGU,–,–,238,48.3
ACAUGAGGAUCACCCAUGUGAACAUAGGAUAUUGGUGAUCAGGCGUGUUAUACAGGAUAGGUCUGCGAGAAGGGUGUACGUUGC,–,–,367,71.7
ACAUGAGGAUCACCCAUGUGUACAUAGGAUAUUGAGGAUUAGGGAUGUUGUUUUGGAUUUGCCCACAAGAAGGAUGAAAGUGUU,–,–,9.68,8.68
ACAUGAGGAUCACCCAUGUGUGCAUAGGAUAUUGAGGAUUAGGGAUGUUUUUUUGGAUUUGCCCACAAGAAGGAUGAAAGUGUU,–,–,10.6,10.5
ACAUGAGGAUCACCCAUGUUCACAUAGGAUAUUGAUUAUAUUGGUUUUAGAAUAGUAAUUAACCUCAAGAAGGAUGCCAGAUCU,–,–,13.7,10.1
ACAUGAGGAUCACCCAUGUUCGUCGCGUUGUGUCGCGAGUCUGAGGAUAUCGAGGUGGGUUUUGUUGAGAAGGCGGGCCCGUGU,–,–,129,151
ACAUGAGGAUGAGGAUAUUCAUACAUGAGGAUAGAAGAAGGCAUACAUGAGGAUCACCCAUGUAUACACAUGAGGAUCACCCAU,82.5,85.3,–,–
ACAUGAUAUGUAGGAUAUCACUACUUGUGUUAUAAAAUUGUAAUUUAGGAUUGAGAAGGACAUUUACAUGAGGAUCACCCAUGU,14.7,11.6,–,–
ACAUGAUCAGGAUAUACAUGAGGAUCACCCAUGUAAAUAAAAAAAAAACUUUCUUUAUGUAGAAGGGAUCUUGU,21,30.1,–,–
